Most compounds without a hit are left out; they make up all but 5.1% or so of the library.
STAT1 inh: STAT1 signaling inhibitors, primary screen, cell-based, HTS, luciferase reporter; NIH 3T3 STAT1-luciferase reporter, IFN-gamma, luminescence; inhibition, % at 5.5 µM; actives 0.35% (n = 200,000); AID 920, 2007;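 active means inhibition above a set limit, the mean inhibition across all tested compounds plus 3 SD, cut at about 34% in these data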
NF-kB expr up: activators of NF-kB expression in neurons, primary screen, cell-based, HTS; human neuronal cells, NF-kB reporter expression; active compounds read high; fold change at 12.5 µM; actives 1.6% (n = 190,000); in the data active means fold change above about 3.3
STAT1 act: STAT1 signaling activators, primary screen, cell-based, HTS, luciferase reporter | NIH 3T3 STAT1-luciferase reporter, IFN-gamma, luminescence; 100% = IFN-gamma alone, no compound | activation (% of control), % at 5.5 µM | actives 2.6% (n = 200,000) | AID 932, 2007;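 active means activation above the screen-wide mean activation plus 3 SD, cut at about 130% in these data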
STAT3 inh: IL-6 driven STAT3 reporter inhibitors, primary screen, U3A cells, luciferase, luminescence, MLSCN library; actives 0.89% (n = 190,000); inhibition, % at 5.5 µM; IL-6 STAT3-luciferase reporter; host cell line lacks STAT1;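 active means inhibition above the mean inhibition across all screened compounds plus 3 SD, cut at about 44% in these data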
STAT3 activator: IL-6 driven STAT3 reporter potentiators, primary screen, U3A cells, luciferase, luminescence, MLSCN library. IL-6 STAT3-luciferase reporter; 100% = signal with IL-6 EC80 alone. activation (% of control), % at 5.6 µM. actives 0.91% (n = 190,000). AID 871, 2007;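 active means activation above the screen-wide mean of compound activation plus 3 SD, cut at about 130% in these data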
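Material: human STAT1-deficient U3A cells with stable STAT3-luciferase reporter / Probe or stimulus: IL-6 stimulus at 33 ng/mL final / Schedule: 1 h compound pre-exposure, 6 h IL-6 stimulation, 37 °C / Technique: luminescence / Read-out basis: percent of IL-6-only median luminescence / Control set: IL-6-only high control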
APP 5'UTR act: activators of APP 5'UTR luciferase reporter, primary screen, SH-SY5Y cells. AID 1276, 2008. activation, % at 2 µM. actives 1% (n = 190,000). SH-SY5Y APP 5'UTR luciferase reporter, luminescence; zero percent = DMSO vehicle wells;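 active means activation above a set limit, based on mean plus 3 SD of controls, cut at about 140% in these data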
Numbers stand for hits; 0 = inactive; - = not tested or not shown.

SMILES | STAT1 inh | NF-kB expr up | STAT1 act | STAT3 inh | STAT3 activator | APP 5'UTR act
COc1cccc2c1C(=O)c1c(O)c3c(c(O)c1C2=O)C[C@@](O)(C(=O)CO)C[C@@H]3O[C@H]1C[C@H](N)[C@H](O)[C@H](C)O1 | 0 | 3.76 | 264.6 | 0 | 142.1 | 0
Cc1ccc(-c2cc(-c3ccccc3Cl)[nH]n2)c(O)c1 | 0 | 9.8 | 0 | 0 | 0 | 171
COc1cc(/C=N/N=C(N)N)ccc1OCc1ccc(Cl)cc1 | 0 | 0 | 0 | 0 | 0 | 180
O=C(Nc1sc2c(c1C(=O)O)CCCCC2)c1ccccc1 | 0 | 0 | 0 | 0 | 0 | 0
O=C(NCc1cccnc1)NC1(C(F)(F)F)Oc2ccccc2O1 | 0 | 3.5 | 0 | 0 | 0 | 0
O=c1oc2cc(Cl)ccc2n1CSc1nc2ccccc2s1 | 0 | 8.64 | 0 | 0 | 0 | 0
O=C(CCN1C(=O)c2cccc3cccc(c23)C1=O)N1CCOCC1 | 0 | 0 | 129 | 0 | 0 | 0
Cc1c(N=Nc2c(-c3ccc([N+](=O)[O-])cc3)[nH]n(C(N)=S)c2=O)cccc1[N+](=O)[O-] | 0 | 0 | 0 | 77 | 0 | 0
O=C(Oc1ccc(-c2cnc3ccccc3n2)cc1)c1ccc(Br)o1 | 0 | 0 | 135 | 0 | 0 | 0
Cc1cc(CSc2ccccc2)ccc1NC(=O)c1cccc([N+](=O)[O-])c1 | 0 | 0 | 0 | 0 | 0 | 0
CCn1c(=O)cc(SCC(=O)NCc2ccc(C)cc2)c2ccccc21 | 0 | 0 | 0 | 0 | 0 | 0
O=C(COc1ccccc1[N+](=O)[O-])N/N=C/c1cccc(OC(=O)c2ccc3c(c2)OCO3)c1 | 0 | 0 | 141.4 | 0 | 0 | 0
COc1cccc(NC(=O)CN(c2ccc(C)cc2)S(=O)(=O)c2c(C)nn(C)c2C)c1 | 0 | 0 | 0 | 0 | 0 | 0
COc1ccc2cc(C(=O)NCc3ccco3)c(=Nc3ccc(C(=O)O)cc3)oc2c1 | 0 | 0 | 0 | 0 | 0 | 0
O=[N+]([O-])c1cccc(-c2nnc(-c3ccc4c(c3)OCO4)o2)c1 | 0 | 0 | 141 | 0 | 0 | 0
Cc1cccc(CSc2cccc3cccnc23)c1 | 0 | 0 | 146 | 0 | 0 | 0
Cc1ccnc(NC(=O)c2cc3ccccc3oc2=O)c1 | 0 | 5.9 | 144 | 0 | 0 | 152
O=C(NC1CCN(Cc2ccccc2)C1)c1cc(COc2ccc(F)cc2F)on1 (centres undefined) | 0 | 0 | 0 | 0 | 0 | 0
O=C(N/N=C/c1cccs1)c1ccc2c(c1)OCO2 | 0 | 0 | 129 | 0 | 0 | 0
Oc1ccc(/C=N/Nc2ccccc2)cc1 | 0 | 0 | 0 | 0 | 0 | 0
O=[N+]([O-])c1ccc(Nc2ccc3ccccc3c2)nc1 | 0 | 0 | 132.8 | 0 | 0 | 0
O=C(CSc1nnc(-c2cccs2)o1)c1cccs1 | 0 | 0 | 141 | 0 | 0 | 0
COc1ccc(Cl)cc1C(=O)NNC(=O)c1cccc([N+](=O)[O-])c1 | 0 | 0 | 0 | 0 | 0 | 0
CCCc1nc2sc3ccccc3c(=O)c2c(=O)n1Cc1ccco1 | 0 | 0 | 0 | 0 | 147 | 0
COc1ccc2oc(=Nc3ccc(C(=O)O)cc3)c(C(=O)NCc3ccco3)cc2c1 | 0 | 0 | 0 | 0 | 0 | 0
SMILES | STAT1 inh | NF-kB expr up | STAT1 act | STAT3 inh | STAT3 activator | APP 5'UTR act
CCN(CC)S(=O)(=O)c1ccc(C)c(NC(=O)COC(=O)CNC(=O)c2ccc(C(C)(C)C)cc2)c1 | 0 | 0 | 0 | 0 | 0 | 0
CC(C)C(=O)Nc1ccc(NC(=O)c2ccccc2Cl)nc1 | 0 | 0 | 132.4 | 0 | 0 | 0
O=C(COc1ccccc1Cl)Nc1cc(Cl)ccc1Oc1ccccc1 | 0 | 0 | 0 | 0 | 0 | 0
COc1ccc(-c2cccc(C(=O)Nc3ccc(OC)c(OC)c3)c2)cc1 | 0 | 0 | 0 | 0 | 0 | 0
Cc1ccccc1CN1CCN(C/C=C/c2ccccc2)CC1 | 0 | 0 | 0 | 0 | 0 | 0
O=C(NCc1ccc(Cl)cc1)c1cnn2ccccc12 | 0 | 0 | 131 | 0 | 0 | 0
Cc1ccnc(NS(=O)(=O)c2ccc(NC(=O)CCS(=O)(=O)c3ccccc3)cc2)n1 | 0 | 0 | 0 | 0 | 0 | 0
CC1CCN(C(=O)CC2C(=O)Nc3c2c(=O)n(C)c(=O)n3Cc2ccccc2)CC1 (centres undefined) | 0 | 0 | 0 | 0 | 0 | 0
CCOc1ccc(Nc2ncnc3c2cnn3-c2ccccc2)cc1 | 0 | 0 | 0 | 0 | 0 | 0
COc1ccc(C(=O)NCC(=O)OCC(=O)NCc2cccs2)cc1 | 0 | 0 | 0 | 0 | 0 | 0
N#CC1(c2ccc(NC(=O)c3ccccc3)cc2)CCCC1 | 0 | 0 | 147.2 | 0 | 0 | 0
Cc1cnc(NC(=O)CSc2ccccc2)s1 | 0 | 0 | 0 | 0 | 0 | 0
Cc1onc(-c2ccccc2Cl)c1C(=O)N1CCN(c2ncccn2)CC1 | 0 | 0 | 0 | 0 | 0 | 0
COc1ccc(-c2cnn3c(N)c(S(=O)(=O)C(C)(C)C)cnc23)cc1 | 0 | 6.4 | 0 | 0 | 0 | 0
Cc1cc(/C=N/n2cnnc2)c(C)n1-c1ccc(OCc2ccccc2F)cc1 | 0 | 0 | 0 | 0 | 0 | 0
CC1(C)CC(=O)c2sc(NC(=O)c3ccccc3)nc2C1 | 0 | 3.55 | 0 | 0 | 0 | 170.5
COc1cc(OC)cc(C(=O)NC2=NCCS2)c1 | 0 | 0 | 0 | 0 | 0 | 0
O=[N+]([O-])c1ccc2c(c1)nc1n2CCN(C2CCCCC2)C1 | 0 | - | 144 | 0 | 0 | 0
Cc1cc(C(=O)N/N=C/c2cccc([N+](=O)[O-])c2)c(C)n1-c1ccccc1 | 0 | 0 | 132 | 0 | 0 | 0
CCc1[nH]nc2c1C(C1C=CCCC1)C(C#N)=C(N)O2 (centres undefined) | 0 | 0 | 0 | 0 | 0 | 0
COc1ccc(/C(N)=N/OC(=O)CSc2ccccc2)cc1 | 0 | 5.26 | 0 | 0 | 0 | 0
Nc1nc(SCC(=O)Nc2cc(C(F)(F)F)ccc2N2CCOCC2)n[nH]1 | 0 | 0 | 0 | 0 | 0 | 0
CC(C)(C)/C(COc1ccccc1[N+](=O)[O-])=N/O | 0 | 0 | 0 | 0 | 0 | 0
CCSc1nnc2c(n1)[nH]c1c(C)cccc12 | 0 | 0 | 139.0 | 0 | 0 | 0
S=C(NCCc1ccccc1)NC1CCCCCC1 | 0 | 0 | 137 | 0 | 0 | 0
SMILES | STAT1 inh | NF-kB expr up | STAT1 act | STAT3 inh | STAT3 activator | APP 5'UTR act
CC(C)CC(=O)NC(=S)Nc1nc(-c2ccc(Cl)cc2)cs1 | 0 | 0 | 0 | 0 | 0 | 0
CN(C)c1ccc(C(=O)/C=C/c2ccc(Br)cc2)cc1 | 0 | 0 | 0 | 0 | 0 | 0
CCOC(=O)c1cc(-c2ccc(F)cc2)n(CCC(=O)NC2CCN(Cc3ccccc3)CC2)c1C | 0 | 3.7 | 0 | 0 | 0 | 0
CCOc1ccc2nc(N3C(=O)/C(=C/c4ccccc4)NC3=S)sc2c1 | 0 | 0 | 137 | 0 | 0 | 0
O=C(Nc1nc(-c2cccs2)cs1)C1=COCCO1 | 0 | 3.6 | 149 | 0 | 0 | 0
O=c1[nH]c(S)nc2sc3c(c12)CCCC3 | 0 | 0 | 0 | 0 | 0 | 0

Screening data (PubChem)
